We go through three molecules from ChEMBL document CHEMBL3526015, “Metabolism of the c-Fos/activator protein-1 inhibitor T-5224 by multiple human UDP-glucuronosyltransferase isoforms” (Drug Metab Dispos, 2011).

For series [1], the target named is T1, UDP-glucuronosyltransferase 1A1 (Homo sapiens, UniProt P22309).
T1 sequence (P22309 whole entry): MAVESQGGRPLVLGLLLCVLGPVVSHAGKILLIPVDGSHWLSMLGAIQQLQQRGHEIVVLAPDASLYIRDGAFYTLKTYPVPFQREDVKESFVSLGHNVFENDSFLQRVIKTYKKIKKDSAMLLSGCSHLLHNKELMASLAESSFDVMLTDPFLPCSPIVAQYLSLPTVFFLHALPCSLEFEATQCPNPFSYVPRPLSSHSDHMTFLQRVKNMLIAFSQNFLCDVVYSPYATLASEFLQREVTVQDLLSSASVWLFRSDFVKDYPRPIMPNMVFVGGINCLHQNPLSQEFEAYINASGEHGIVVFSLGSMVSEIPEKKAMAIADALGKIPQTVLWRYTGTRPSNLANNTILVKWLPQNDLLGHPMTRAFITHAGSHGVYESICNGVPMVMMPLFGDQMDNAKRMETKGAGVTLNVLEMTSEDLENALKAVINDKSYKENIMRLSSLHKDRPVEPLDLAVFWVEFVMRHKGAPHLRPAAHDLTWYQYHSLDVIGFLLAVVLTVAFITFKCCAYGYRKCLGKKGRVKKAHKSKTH
Kind of series: Drug level assessed as human UGT1A1-mediated compound formation from 5 to 50 uM T-5224 after 60 mins in presence of UDP-glucuronic acid by HPLC method. To be noted: recombinant enzyme, 1 h. It counts as ADME. The essentials:
(§1)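 Recombinant human UGT microsomes from baculovirus-infected insect cells, 0.1 mg protein/mL, in 50 mM Tris-HCl pH 7.5, 8 mM MgCl2, alamethicin. T-5224 in DMSO (2% v/v final). Preincubated 5 min at 37°C, started with 2 mM UDPGA, run 60 min at 37°C and stopped with acetonitrile. Glucuronides resolved by C18 HPLC with UV at 290 nm. Linearity was checked at 0.05–0.2 mg/mL protein and 10–60 min.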

In series [2] the target is T2, UDP-glucuronosyltransferase 1A3 (Homo sapiens, UniProt P35503).
T2 sequence (P35503 whole entry): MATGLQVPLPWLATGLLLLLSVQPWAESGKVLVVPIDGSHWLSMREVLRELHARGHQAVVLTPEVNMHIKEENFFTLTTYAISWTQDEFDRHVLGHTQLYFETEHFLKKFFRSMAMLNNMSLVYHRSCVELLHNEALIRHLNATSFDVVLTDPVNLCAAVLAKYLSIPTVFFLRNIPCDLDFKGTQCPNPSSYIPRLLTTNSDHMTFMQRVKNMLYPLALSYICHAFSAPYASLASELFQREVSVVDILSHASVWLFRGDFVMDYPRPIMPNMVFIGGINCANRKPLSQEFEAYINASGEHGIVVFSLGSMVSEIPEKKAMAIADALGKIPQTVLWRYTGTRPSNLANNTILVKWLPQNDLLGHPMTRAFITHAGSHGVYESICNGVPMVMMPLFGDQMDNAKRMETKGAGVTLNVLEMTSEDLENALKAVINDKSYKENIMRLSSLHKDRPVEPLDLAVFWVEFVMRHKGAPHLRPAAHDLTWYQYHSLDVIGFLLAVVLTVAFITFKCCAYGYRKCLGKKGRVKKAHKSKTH
Kind of series: Drug level assessed as human UGT1A3-mediated compound formation from 5 to 50 uM T-5224 after 60 mins in presence of UDP-glucuronic acid by HPLC method. It counts as ADME. To be noted: recombinant enzyme, 1 h. The essentials:
as §1

Series [3] addresses T1, UDP-glucuronosyltransferase 1A1. Kind of series: Drug level assessed as human UGT1A1-mediated compound formation from 5 to 50 uM T-5224 after 10 to 60 mins in presence of UDP-glucuronic acid by HPLC method. Format: ADME. To be noted: recombinant enzyme. The essentials: as §1
Series [4] addresses T2, UDP-glucuronosyltransferase 1A3. The series is described as follows: Drug level assessed as human UGT1A3-mediated compound formation from 5 to 50 uM T-5224 after 10 to 60 mins in presence of UDP-glucuronic acid by HPLC method. To be noted: recombinant enzyme. It counts as ADME. The essentials:
as §1

The target of series [5] is T1, UDP-glucuronosyltransferase 1A1. The series is described as follows: Drug level assessed as human UGT1A1-mediated compound formation from 5 to 50 uM T-5224 after 60 mins in presence of UDP-glucuronic acid using 0.05 to 0.2 mg/ml by HPLC method. Format: ADME. The conditions noted are these: recombinant enzyme, 1 h. The essentials: as §1
The target of series [6] is T2, UDP-glucuronosyltransferase 1A3. The series is described as follows: Drug level assessed as human UGT1A3-mediated compound formation from 5 to 50 uM T-5224 after 60 mins in presence of UDP-glucuronic acid using 0.05 to 0.2 mg/ml by HPLC method. Format: ADME. To be noted: recombinant enzyme, 1 h. The essentials:
as §1

Series [7] deals with Liver microsome. The series is described as follows: Drug level in pooled human liver microsomes treated with T-5224 assessed as compound formation in presence of UDPGA by LC-MS/MS method. It counts as ADME.
Series [8] relates to Liver microsome. Kind of series: Drug level in pooled human liver microsomes treated with 10 uM T-5224 assessed as compound formation after 10 mins by HPLC method. It counts as ADME. In a few lines:
(§2)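 Pooled human liver microsomes at 0.5 mg protein/mL, or pooled intestinal microsomes at 0.25 mg/mL, in 50 mM Tris-HCl pH 7.5, 8 mM MgCl2, alamethicin, with 2 mM UDPGA. T-5224 at 10 μM, 10 min at 37°C after 5 min preincubation; stopped with acetonitrile. HPLC with UV at 290 nm. Linearity was tested over 0.1–1.0 mg/mL protein and 5–30 min.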

The nature of series [9]: Drug level in pooled human intestinal microsomes treated with 10 uM T-5224 assessed as compound formation after 10 mins by HPLC method. It counts as ADME, Intestine, Microsome. In a few lines: as §2
In series [10] the test system is Liver microsome. The series is described as follows: Drug level in pooled human liver microsomes treated with 10 uM T-5224 assessed as compound formation after 5 to 30 mins by HPLC method. Format: ADME. The essentials:
as §2

Series [11] can be described thus: Drug level in pooled human intestinal microsomes treated with 10 uM T-5224 assessed as compound formation after 5 to 30 mins by HPLC method. Format: ADME, Intestine, Microsome. In a few lines:
as §2

The test system of series [12] is Liver microsome. The series is described as follows: Drug level in pooled human liver microsomes treated with 10 uM T-5224 assessed as compound formation after 10 mins using 0.1 to 1.0 mg/ml microsomal protein content by HPLC method. Format: ADME. The essentials: as §2
A short description of series [13]: Drug level in pooled human intestinal microsomes treated with 10 uM T-5224 assessed as compound formation after 10 mins using 0.1 to 1.0 mg/ml microsomal protein content by HPLC method. It counts as ADME, Intestine, Microsome. In a few lines: as §2
Substrate in series [14]: O=C(O)CCc1cc(C(=O)c2ccc(OC3CCCC3)cc2O)ccc1OCc1ccc2c(O)noc2c1
Kind of series: Drug metabolism assessed as Kcat to Km ratio for human UGT1A1-mediated T-5224 hydroxyl O-glucuronide formation per mg protein after 10 to 60 mins in presence of UDP-glucuronic acid by HPLC method. Format: ADME. In a few lines: (§3)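 Recombinant human UGT1A1 from baculovirus-infected insect cells, 0.1 mg protein/mL, in 50 mM Tris-HCl pH 7.5 with 8 mM MgCl2 and alamethicin. T-5224 at 10–50 μM (2% DMSO final). After 5 min preincubation at 37°C, 2 mM UDPGA starts the reaction; 60 min at 37°C, stopped with acetonitrile. Glucuronides quantified by HPLC-UV at 290 nm, triplicate points. Substrate-inhibition fit gives Vmax, Km and Ksi. kcat = Vmax/E0, with UGT content taken from immunoblot.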

Substrate in series [15]: O=C(O)CCc1cc(C(=O)c2ccc(OC3CCCC3)cc2O)ccc1OCc1ccc2c(O)noc2c1
The series is described as follows: Drug metabolism assessed as human UGT1A1-mediated T-5224 acyl O-glucuronide formation after 10 to 60 mins in presence of UDP-glucuronic acid by HPLC method. Format: ADME. The essentials:
as §3

Substrate in series [16]: O=C(O)CCc1cc(C(=O)c2ccc(OC3CCCC3)cc2O)ccc1OCc1ccc2c(O)noc2c1
The series is described as follows: Drug metabolism assessed as Kcat to Km ratio for human UGT1A1-mediated T-5224 acyl O-glucuronide formation per mg protein after 10 to 60 mins in presence of UDP-glucuronic acid by HPLC method. It counts as ADME. The essentials: as §3

Substrate in series [17]: O=C(O)CCc1cc(C(=O)c2ccc(OC3CCCC3)cc2O)ccc1OCc1ccc2c(O)noc2c1
The series is described as follows: Drug metabolism assessed as human UGT1A1-mediated T-5224 hydroxyl O-glucuronide formation after 10 to 60 mins in presence of UDP-glucuronic acid by HPLC method. Format: ADME. The essentials: as §3

Substrate in series [18]: O=C(O)CCc1cc(C(=O)c2ccc(OC3CCCC3)cc2O)ccc1OCc1ccc2c(O)noc2c1
Kind of series: Drug metabolism assessed as human UGT1A3-mediated T-5224 hydroxyl O-glucuronide formation after 10 to 60 mins in presence of UDP-glucuronic acid by HPLC method. Format: ADME. The essentials: (§4)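 Kinetics used recombinant UGT1A1, 1A3 or 1A8 (0.1 mg protein/mL) with T-5224 at 1–50 μM, 2 mM UDPGA and 60 min at 37°C, in triplicate. G2/G3 were measured by HPLC at 290 nm and fitted to a substrate-inhibition model (Vmax, Km, Ksi). UGT content was quantified by immunoblot, and kcat = Vmax/E0 was derived from it.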

Substrate in series [19]: O=C(O)CCc1cc(C(=O)c2ccc(OC3CCCC3)cc2O)ccc1OCc1ccc2c(O)noc2c1
The series is described as follows: Drug metabolism assessed as Kcat to Km ratio for human UGT1A3-mediated T-5224 hydroxyl O-glucuronide formation per mg protein after 10 to 60 mins in presence of UDP-glucuronic acid by HPLC method. Format: ADME. The essentials: as §4

Substrate in series [20]: O=C(O)CCc1cc(C(=O)c2ccc(OC3CCCC3)cc2O)ccc1OCc1ccc2c(O)noc2c1
The series is described as follows: Drug metabolism assessed as human UGT1A3-mediated T-5224 acyl O-glucuronide formation after 10 to 60 mins in presence of UDP-glucuronic acid by HPLC method. Format: ADME. In a few lines: as §4

Substrate in series [21]: O=C(O)CCc1cc(C(=O)c2ccc(OC3CCCC3)cc2O)ccc1OCc1ccc2c(O)noc2c1
The series is described as follows: Drug metabolism assessed as Kcat to Km ratio for human UGT1A3-mediated T-5224 acyl O-glucuronide formation per mg protein after 10 to 60 mins in presence of UDP-glucuronic acid by HPLC method. It counts as ADME. The essentials: as §4

With `O=C(CCc1cc(C(=O)c2ccc(OC3CCCC3)cc2O)ccc1OCc1ccc2c(O)noc2c1)O[C@@H]1O[C@H](C(=O)O)[C@@H](O)[C@H](O)[C@H]1O`, the Drug metabolism entry was “metabolite_detected” in series [1]; “metabolite_detected” in series [2]; “Dose-dependent effect” in [3]; “Dose-dependent effect” in series [4]; “Dose-dependent effect” in series [5]; “Dose-dependent effect” in series [6]. For the same molecule, the Drug metabolism result is “metabolite_detected” in the series with Liver microsome [7]; “metabolite_detected” with Liver microsome [8]; “metabolite_detected” in series [9]; “Dose-dependent effect” in the series with Liver microsome [10]; “Dose-dependent effect” in series [11]; “Dose-dependent effect” in the series with Liver microsome [12]. In addition, in series [13], the Drug metabolism result was “Dose-dependent effect”.

B1: UDP-glucuronosyltransferase 1A1 (Homo sapiens) (protein)
chain: MAVESQGGRPLVLGLLLCVLGPVVSHAGKILLIPVDGSHWLSMLGAIQQLQQRGHEIVVLAPDASLYIRDGAFYTLKTYPVPFQREDVKESFVSLGHNVFENDSFLQRVIKTYKKIKKDSAMLLSGCSHLLHNKELMASLAESSFDVMLTDPFLPCSPIVAQYLSLPTVFFLHALPCSLEFEATQCPNPFSYVPRPLSSHSDHMTFLQRVKNMLIAFSQNFLCDVVYSPYATLASEFLQREVTVQDLLSSASVWLFRSDFVKDYPRPIMPNMVFVGGINCLHQNPLSQEFEAYINASGEHGIVVFSLGSMVSEIPEKKAMAIADALGKIPQTVLWRYTGTRPSNLANNTILVKWLPQNDLLGHPMTRAFITHAGSHGVYESICNGVPMVMMPLFGDQMDNAKRMETKGAGVTLNVLEMTSEDLENALKAVINDKSYKENIMRLSSLHKDRPVEPLDLAVFWVEFVMRHKGAPHLRPAAHDLTWYQYHSLDVIGFLLAVVLTVAFITFKCCAYGYRKCLGKKGRVKKAHKSKTH
Take B1: the kcat/Km in series [14] was found to be 284 M⁻¹ s⁻¹; in series [16], 903 M⁻¹ s⁻¹. Moreover, the Km was 7.91 µM in series [15] and 5.56 µM in series [17]. For the same molecule, the values for the kcat in series [15] and in series [17] were 0.0072 s⁻¹ and 0.00158 s⁻¹, respectively.

B2: UDP-glucuronosyltransferase 1A3 (Homo sapiens) (protein)
chain: MATGLQVPLPWLATGLLLLLSVQPWAESGKVLVVPIDGSHWLSMREVLRELHARGHQAVVLTPEVNMHIKEENFFTLTTYAISWTQDEFDRHVLGHTQLYFETEHFLKKFFRSMAMLNNMSLVYHRSCVELLHNEALIRHLNATSFDVVLTDPVNLCAAVLAKYLSIPTVFFLRNIPCDLDFKGTQCPNPSSYIPRLLTTNSDHMTFMQRVKNMLYPLALSYICHAFSAPYASLASELFQREVSVVDILSHASVWLFRGDFVMDYPRPIMPNMVFIGGINCANRKPLSQEFEAYINASGEHGIVVFSLGSMVSEIPEKKAMAIADALGKIPQTVLWRYTGTRPSNLANNTILVKWLPQNDLLGHPMTRAFITHAGSHGVYESICNGVPMVMMPLFGDQMDNAKRMETKGAGVTLNVLEMTSEDLENALKAVINDKSYKENIMRLSSLHKDRPVEPLDLAVFWVEFVMRHKGAPHLRPAAHDLTWYQYHSLDVIGFLLAVVLTVAFITFKCCAYGYRKCLGKKGRVKKAHKSKTH
With B2, the Km in [18] is 17.9 µM; in series [20], 7.21 µM. Moreover, the kcat in series [18] was determined as 0.0138 s⁻¹; in series [20], 0.00182 s⁻¹. In addition, the results for the catalytic efficiency (kcat/Km) in series [19] and in series [21] were 774 M⁻¹ s⁻¹ and 252 M⁻¹ s⁻¹, respectively.
